What is called IC50 is the concentration needed to halve the response being measured. Read a low IC50 as inhibition by little substance. Usually mortality stands for the percentage killed.

SMILES strings stand for the structures. The source made the active and inactive calls. No cut-off for these calls is given here.

Series [1] concerns NCI-H1975. Description: Antiproliferative activity against human NCI-H1975 cells at 5 uM after 72 hrs by MTT assay. Format: functional, cell-based. In outline: (§1)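 Single-concentration screen at 5 μM. Cells seeded at 3000 per well, cultured overnight, treated 72 h. MTT (5 mg/mL stock) added for 4 h, formazan dissolved in DMSO, absorbance at 490 nm. Growth inhibition rate = [1 − A treated/A control]×100%.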
For orientation: Formazan colour is commonly taken as a measure of viable cells.

Series [2] relates to A549. The series is described as follows: Antiproliferative activity against human A549 cells at 5 uM after 72 hrs by MTT assay. Format: functional, cell-based. The method in brief:
as §1

Series [3] relates to NCI-H460. The series is described as follows: Antiproliferative activity against human NCI-H460 cells at 5 uM after 72 hrs by MTT assay. The series is classed as functional, cell-based. The method in brief:
as §1

In series [4] the test system is NCI-H460. The series is described as follows: Antiproliferative activity against human NCI-H460 cells after 72 hrs by MTT assay. Format: functional, cell-based. To be noted: NCI-H460, 72 h. The method in brief:
(§2)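 Cells seeded at 3000 per well, cultured overnight, then exposed to compounds for 72 h at 37 °C, 5% CO2. MTT (5 mg/mL stock) added for 4 h, formazan dissolved in DMSO, absorbance read at 490 nm. Inhibition calculated as [1 − A treated/A control]×100%, and IC50 derived from the inhibition data. Mean ± SEM of three independent experiments.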

Series [5] concerns NCI-H1975. Description: Antiproliferative activity against human NCI-H1975 cells after 72 hrs by MTT assay. The note with it: NCI-H1975, 72 h. Format: functional, cell-based. The method in brief: as §2
Series [6] concerns NCI-H460. The series is described as follows: Inhibition of colony formation in human NCI-H460 cells after 12 hrs by crystal violet staining-based assay. The series is classed as functional, cell-based. In outline:
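Cells seeded at 1000 per well and grown overnight. Exposed to compounds at 1.25, 2.5 and 5 μM for 12 h, then switched to normal medium for about 8 days. Colonies stained with crystal violet and photographed.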

Series [7] relates to A549. The series is described as follows: Antiproliferative activity against human A549 cells after 72 hrs by MTT assay. The note with it: A549, 72 h. The series is classed as functional, cell-based. The method in brief: as §2
Series [8] concerns NCI-H460. Description: Antiproliferative activity against human NCI-H460 cells at 5 uM after 12 to 72 hrs by MTT assay. The note with it: TDE = time-dependent effect. Format: functional, cell-based. The method in brief: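 Time course at 5 μM, with exposures of 12, 24, 48 and 72 h. Cells seeded at 3000 per well after overnight attachment. Viability read by MTT (5 mg/mL stock, 4 h), formazan dissolved in DMSO, absorbance at 490 nm.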

Series [9] deals with NCI-H460. The series is described as follows: Induction of pyroptosis in human NCI-H460 cells assessed as cytoplasmic swelling at 20 uM after 19 to 24 hrs by bright field microscopic analysis. Format: functional, cell-based. The method in brief:
(§3)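 Cells plated at 300,000/well 24 h before stimulation, then exposed to compound at 20 μM for 19 and 24 h. Cisplatin (20 μg/mL, 24 h) run alongside, with DMSO-treated cells as control. Morphology recorded by static bright-field microscopy.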

In series [10] the test system is NCI-H460. Description: Induction of pyroptosis in human NCI-H460 cells assessed as reduction in pro-caspase-3 protein expression at 5 uM by Western blot analysis. The series is classed as functional, cell-based. The note with it: TDE = time-dependent effect. On the technique in general: A western blot detects proteins with antibodies after separation by electrophoresis.

In series [11] the test system is NCI-H460. Description: Antiproliferative activity against human NCI-H460 cells assessed as reduction in cell viability preincubated with 5 mM NAC for 1 hr followed by compound addition at 5 uM after 48 hrs by MTT assay. The series is classed as functional, cell-based. In outline:
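Cells pre-incubated with 5 mM NAC for 1 h, then exposed to compound at 5 μM for 48 h. Viability read by MTT at 490 nm after formazan solubilisation in DMSO. Groups compared against compound-only and NAC-only treatments.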

For series [12], the system named is NCI-H460. Description: Induction of intracellular ROS accumulation in human NCI-H460 cells pre-treated with 5 mM NAC for 1 hr followed by compound addition at 10 uM for 3 hrs by DCFH-DA staining-based flow cytometric analysis. Format: functional, cell-based. In outline:
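Cells plated at 300,000/well for 24 h, pretreated with 5 mM NAC for 1 h, then given compound at 10 μM for 3 h. Loaded with DCFH-DA (10 μM) for 30 min at 37 °C in the dark in serum-free medium. Read by flow cytometry.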
On the technique in general: A flow cytometer gives signals particle by particle.

Series [13] relates to NCI-H460. The series is described as follows: Inhibition of colony formation in human NCI-H460 cells preincubated with 5 mM NAC for 1 hr followed by compound addition at 5 uM after 12 hrs by crystal violet staining-based assay. Format: functional, cell-based. In outline: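 Cells pre-incubated with 5 mM NAC for 1 h, then exposed to compound at 5 μM for 12 h. Medium replaced with fresh medium and colonies grown about 8 days. Colonies stained with crystal violet and imaged.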

For series [14], the system named is NCI-H460. The series is described as follows: Induction of pyroptosis in human NCI-H460 cells pretreated with 20 mM NAC for 4 hrs followed by compound addition assessed as at 20 uM after 24 hrs by bright field microscopic analysis. Format: functional, cell-based. The method in brief:
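Cells plated at 300,000/well, pretreated with NAC (20 mM) for 4 h, then given compound at 20 μM for 24 h. Pyroptotic morphology recorded by bright-field microscopic imaging, with DMSO-treated cells as control.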

Series [15] concerns NCI-H460. Description: Induction of intracellular ROS accumulation in human NCI-H460 cells at 10 uM after 3 to 24 hrs by DCFH-DA staining-based flow cytometric analysis. Format: functional, cell-based. In outline: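 Cells plated at 300,000/well for 24 h, then treated at 10 μM for 3, 6, 12 and 24 h. Switched to serum-free medium and loaded with DCFH-DA (10 μM) for 30 min at 37 °C in the dark. Cells collected and analysed by flow cytometry.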

Series [16] relates to NCI-H460. The series is described as follows: Induction of pyroptosis in human NCI-H460 cells at 20 uM assessed as loss of osmotic potential at 20 uM after 19 to 24 hrs by bright field microscopic analysis. The series is classed as functional, cell-based. The method in brief: as §3
Another series concerns Mus musculus. The series is described as follows: (§4) Acute toxicity in BALB/c mouse assessed as mortality at 500 mg/kg, ip administered as single dose on day 1 measured during 14 days. Format: organism-based. To be noted: in vivo, 336 h. The method in brief:
(§5)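 Male wild-type BALB/c mice (26-33 g), randomised into groups of n=6 (vehicle, reference agent, test). Single intraperitoneal injection at 500 mg/kg on the first day only. Housed on a 12 h light-dark cycle at 25 °C with free water and diet. Deaths recorded over 14 days, then all animals euthanised.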

For series [17], the system named is NCI-H460. Description: Induction of pyroptosis in human NCI-H460 cells assessed as release of cellular content at 20 uM after 19 to 24 hrs by bright field microscopic analysis. The series is classed as functional, cell-based. In outline: as §3
A short description of series [18]: as §4. The series is classed as organism-based. To be noted: BALB/c, in vivo. In outline:
as §5

On to `C=CC(=O)Nc1ccc(C(=O)/C=C/c2ccc(Cl)c(Cl)c2)cc1`, for which the result in the series with NCI-H1975 [1] and with NCI-H460 [3] was Active. In the series on A549 [2], the result was inactive.
As for `C=CC(=O)Nc1ccc(C(=O)/C=C/c2ccccc2Br)cc1`, the figures for the IC50 in the series on NCI-H460 [4], in the series on NCI-H1975 [5] and in the series with A549 [7] were 2.2 µM, 5.2 µM and 4.4 µM, respectively. Also, the inhibition result in the series with NCI-H460 [6] is “Dose-dependent effect”. Also, the result in the series with NCI-H1975 [1] and in the series on NCI-H460 [3] was Active. Further, the Activity entry in the series with NCI-H460 [8] was “Tde”.
In the case of `C=CC(=O)Nc1ccc(C(=O)/C=C/c2ccc(OC)cc2)cc1`, the outcome in the series with NCI-H1975 [1] and with NCI-H460 [3] was Active. Further, the outcome with A549 [2] was inactive.
For the molecule `C=CC(=O)Nc1ccc(C(=O)/C=C/c2cccc(Cl)c2Cl)cc1`, the outcome with NCI-H1975 [1] and in the series with NCI-H460 [3] was Active.
On to `C=CC(=O)Nc1ccc(C(=O)/C=C/c2ccccc2Cl)cc1`, for which the results for the half-inhibitory concentration (IC50) in the series with NCI-H460 [4], with NCI-H1975 [5] and with A549 [7] were 2.3 µM, 5.7 µM and 3.2 µM, respectively. The result with NCI-H460 [9], in the series on NCI-H1975 [1], with A549 [2], in the series with NCI-H460 [15], in the series on NCI-H460 [16] and in the series with NCI-H460 [3] was Active. Besides, the result in the series with NCI-H460 [17] was Active. Moreover, the Activity result in the series on NCI-H460 [10] was “Tde”; with NCI-H460 [8], “Tde”; in the series on Mus musculus, “Non-Toxic”. Further, the outcome in the series with NCI-H460 [11], in the series with NCI-H460 [12] and in the series on NCI-H460 [14] was inactive. Further, the inhibition entry with NCI-H460 [13] was “inactive”. The inhibition result with NCI-H460 [6] was “Dose-dependent effect”.
Regarding `C=CC(=O)Nc1ccc(C(=O)/C=C/c2ccc(N(C)C)cc2)cc1`, the outcome with NCI-H1975 [1] and in the series with NCI-H460 [3] was Active. Also, in the series with A549 [2], the outcome was inactive.
As for `C=CC(=O)Nc1ccc(C(=O)/C=C/c2cc(OC)c(OC)c(OC)c2)cc1`, the half-maximal inhibitory concentration (IC50) in the series with NCI-H460 [4] turned out to be 2 µM; in the series with NCI-H1975 [5] it was 5.4 µM; in the series on A549 [7] it was 4 µM. Moreover, the inhibition result with NCI-H460 [6] is “Dose-dependent effect”. In addition, the outcome in the series with NCI-H1975 [1] and in the series with NCI-H460 [3] was Active. The Activity entry in the series on NCI-H460 [8] is “Tde”.
For `C=CC(=O)Nc1ccc(C(=O)/C=C/c2c(F)cccc2F)cc1`, the outcome with NCI-H1975 [1] and with NCI-H460 [3] was Active.
For `COc1cc(O)c(CC=C(C)C)c(O)c1C(=O)/C=C/c1ccc(O)cc1` [XANTHOHUMOL], the IC50 with NCI-H460 [4] is 7.5 µM; in the series with NCI-H1975 [5] it was 13 µM; with A549 [7], 11.9 µM.
For `C=CC(=O)Nc1ccc(C(=O)/C=C/c2cccc(OC)c2OC)cc1`, the result in the series with NCI-H1975 [1] and in the series with NCI-H460 [3] was Active.
On to `C=CC(=O)Nc1ccc(C(=O)/C=C/c2ccc(F)c(F)c2)cc1`, for which the result with NCI-H1975 [1] and in the series on NCI-H460 [3] was Active. Also, the result in the series on A549 [2] was inactive.
`C=CC(=O)Nc1ccc(C(=O)/C=C/c2cccc(F)c2)cc1`: the outcome in the series with NCI-H1975 [1] and in the series on NCI-H460 [3] was Active.
For `C=CC(=O)Nc1ccc(C(C)=O)cc1`, the result with NCI-H1975 [1], with A549 [2] and in the series on NCI-H460 [3] was Active.
Turning to `C=CC(=O)Nc1ccc(C(=O)/C=C/c2cc(OC)ccc2OC)cc1`, the result with NCI-H1975 [1] and with NCI-H460 [3] was Active.
For `O=C1/C(=C/c2ccccc2F)CNC/C1=C\c1ccccc1F`, the mortality at 336 h in series [18] came out at 33.3%.
In the case of `C=CC(=O)Nc1ccc(C(=O)/C=C/c2ccc(Cl)cc2)cc1`, the outcome in the series on NCI-H1975 [1] and with NCI-H460 [3] was Active. Moreover, the outcome in the series on A549 [2] was inactive.
Regarding `C=CC(=O)Nc1ccc(C(=O)/C=C/c2ccccc2)cc1`, the outcome in the series with NCI-H1975 [1] and with NCI-H460 [3] was Active.
Regarding `C=CC(=O)Nc1ccc(C(=O)/C=C/c2cc(OC)ccc2F)cc1`, the outcome with NCI-H1975 [1] and in the series with NCI-H460 [3] was Active.
For the molecule `Nc1ccc(C(=O)/C=C/c2ccccc2Cl)cc1`, the result in the series with NCI-H1975 [1], in the series on A549 [2] and in the series on NCI-H460 [3] was Active.
On to `C=CC(=O)Nc1ccc(C(=O)/C=C/c2ccccc2F)cc1`, for which the result in the series on NCI-H1975 [1] and in the series on NCI-H460 [3] was Active.
Consider `C=CC(=O)Nc1ccc(C(=O)/C=C/c2ccc(Cl)cc2Cl)cc1`, for which the result in the series with NCI-H1975 [1] and with NCI-H460 [3] was Active.
Consider `C=CC(=O)Nc1ccc(C(=O)/C=C/c2ccccc2C(F)(F)F)cc1`, for which the result in the series with NCI-H1975 [1], with A549 [2] and with NCI-H460 [3] was Active.
Take `C=CC(=O)Nc1ccc(C(=O)/C=C/c2ccc(OC)c(OC)c2)cc1`: the result in the series on NCI-H1975 [1] and in the series on NCI-H460 [3] was Active. For the same molecule, in the series with A549 [2], the result was inactive.

The record behind these values is ChEMBL document CHEMBL4261590, “Design, synthesis, and evaluation of chalcone analogues incorporate α,β-Unsaturated ketone functionality as anti-lung cancer agents via evoking ROS to induce pyroptosis” (Eur J Med Chem, 2018).
